ChEMBL document CHEMBL1828498, “Identification and characterization of a novel integrin-linked kinase inhibitor” (J Med Chem, 2011)
Calls of active or inactive are those of the source. Unless noted, the rule behind the calls is not given here.

Key:
MDA-MB-231 = test: Antiproliferative activity against human MDA-MB-231 cells assessed as suppression of cell viability by MTT assay; type: functional, cell-based
Outline: (§1)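 Cancer lines seeded 5000/well and nonmalignant PrEC/MEC 8000/well in 10% FBS, 24 h before treatment. Compound exposure 24 h in 5% FBS medium, 0.1% final DMSO. MTT (0.25 mg/mL) for 1 h at 37°C, dye solubilized in DMSO, absorbance read at 570 nm. Mean ± SD, n = 6.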

PrEC = test: Antiproliferative activity against human PrEC cells at 1 to 5 uM by MTT assay; type: cell-based; outline: as §1
PC-3 [1] = test: Antiproliferative activity against human PC3 cells expressing constitutively active ILK assessed as cell viability by MTT assay; type: functional, cell-based
Outline: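 Stable PC-3 clones expressing GFP-CA-ILK (or GFP), made by electroporation, G418 250 μg/mL for one week and GFP sorting. Treated 24 h in 5% FBS medium. Viability by MTT, 0.25 mg/mL, 1 h at 37°C, A570. n = 6, mean ± SD.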

PC-3 [2] = test: Reduction in HER2 mRNA expression in human PC3 cells after 24 hrs by RT-PCR analysis; type: functional, cell-based
Outline: (§2)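 PC-3, PC-3/CA-ILK, SKBR3 and SKBR3/CA-ILK cells treated 24 h in 5% FBS medium; total RNA from 1 × 10^6 cells by Trizol, 1 μg reverse-transcribed, then PCR with gene-specific primers and β-actin reference.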

PC-3 [3] = test: Reduction in HER2 mRNA expression in human PC3 cells expressing constitutively active ILK after 24 hrs by RT-PCR analysis; type: functional, cell-based; outline: as §2
PC-3 [4] = test: Reduction in EGFR mRNA expression in human PC3 cells after 24 hrs by RT-PCR analysis; type: functional, cell-based; outline: as §2
SK-BR-3 [5] = test: Reduction in YB-1 mRNA expression in human SKBR3 cells expressing constitutively active ILK after 24 hrs by RT-PCR analysis; type: functional, cell-based; outline: as §2
SK-BR-3 [6] = test: Reduction in EGFR concentration in human SKBR3 cells after 24 hrs by Western blot analysis; type: functional, cell-based
Outline: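 PC-3 versus stable PC-3/CA-ILK, or SKBR3 versus transient SKBR3/CA-ILK (electroporation, used 48 h after), treated 24 h in 5% FBS medium; immunoblotting with ECL; representative of three experiments.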

SK-BR-3 [7] = test: Reduction in EGFR mRNA expression in human SKBR3 cells after 24 hrs by RT-PCR analysis; type: functional, cell-based; outline: as §2
[8] = target: Cyclin-dependent kinase 5/CDK5 activator 1 (Homo sapiens) (UniProt Q00535+Q15078); test: Inhibition of CDK5/p25 at 5 uM assessed as remaining activity; type: protein-complex assay
Chain of Cyclin-dependent kinase 5/CDK5 activator 1 (Homo sapiens) (Q00535 whole entry): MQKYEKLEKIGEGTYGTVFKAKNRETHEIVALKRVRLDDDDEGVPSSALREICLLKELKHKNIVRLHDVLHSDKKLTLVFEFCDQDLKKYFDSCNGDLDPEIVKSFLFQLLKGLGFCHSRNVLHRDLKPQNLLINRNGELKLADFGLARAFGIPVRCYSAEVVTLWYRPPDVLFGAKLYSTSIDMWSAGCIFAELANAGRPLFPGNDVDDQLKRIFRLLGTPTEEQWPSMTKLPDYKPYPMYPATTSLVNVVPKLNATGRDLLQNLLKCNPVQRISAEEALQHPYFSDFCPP
Chain of Cyclin-dependent kinase 5/CDK5 activator 1 (Homo sapiens) (Q15078 99-307 partner limits assumed): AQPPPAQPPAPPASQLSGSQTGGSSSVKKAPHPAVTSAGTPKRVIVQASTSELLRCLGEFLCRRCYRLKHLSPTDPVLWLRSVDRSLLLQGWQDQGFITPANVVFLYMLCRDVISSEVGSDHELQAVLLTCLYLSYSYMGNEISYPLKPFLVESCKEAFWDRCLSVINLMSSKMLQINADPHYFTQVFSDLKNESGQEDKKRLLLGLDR
Outline: (§3)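 Panel of 20 recombinant kinases, profiled by a commercial vendor.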

[9] = target: Proto-oncogene tyrosine-protein kinase Src (Homo sapiens) (UniProt P12931); test: Inhibition of cSRC at 5 uM assessed as remaining activity
Chain of Proto-oncogene tyrosine-protein kinase Src (Homo sapiens) (P12931 2-536 limits assumed): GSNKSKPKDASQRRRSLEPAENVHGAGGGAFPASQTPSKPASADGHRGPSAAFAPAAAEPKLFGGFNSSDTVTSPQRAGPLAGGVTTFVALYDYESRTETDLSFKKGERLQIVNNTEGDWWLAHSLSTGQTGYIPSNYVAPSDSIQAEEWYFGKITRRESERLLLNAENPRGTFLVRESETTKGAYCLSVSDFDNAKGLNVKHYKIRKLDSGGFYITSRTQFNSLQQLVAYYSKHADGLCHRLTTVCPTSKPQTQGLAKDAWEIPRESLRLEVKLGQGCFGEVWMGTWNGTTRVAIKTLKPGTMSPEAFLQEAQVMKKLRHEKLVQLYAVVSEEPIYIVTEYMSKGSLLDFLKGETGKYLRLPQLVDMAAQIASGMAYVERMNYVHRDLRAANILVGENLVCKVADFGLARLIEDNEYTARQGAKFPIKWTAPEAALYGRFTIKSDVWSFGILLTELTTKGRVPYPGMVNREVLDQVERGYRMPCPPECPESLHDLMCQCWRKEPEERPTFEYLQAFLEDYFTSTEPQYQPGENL

[10] = target: Tyrosine-protein kinase JAK2 (Homo sapiens) (UniProt O60674); test: Inhibition of Jak2 at 5 uM assessed as remaining activity; outline: as §3
Chain of Tyrosine-protein kinase JAK2 (Homo sapiens) (O60674 whole entry): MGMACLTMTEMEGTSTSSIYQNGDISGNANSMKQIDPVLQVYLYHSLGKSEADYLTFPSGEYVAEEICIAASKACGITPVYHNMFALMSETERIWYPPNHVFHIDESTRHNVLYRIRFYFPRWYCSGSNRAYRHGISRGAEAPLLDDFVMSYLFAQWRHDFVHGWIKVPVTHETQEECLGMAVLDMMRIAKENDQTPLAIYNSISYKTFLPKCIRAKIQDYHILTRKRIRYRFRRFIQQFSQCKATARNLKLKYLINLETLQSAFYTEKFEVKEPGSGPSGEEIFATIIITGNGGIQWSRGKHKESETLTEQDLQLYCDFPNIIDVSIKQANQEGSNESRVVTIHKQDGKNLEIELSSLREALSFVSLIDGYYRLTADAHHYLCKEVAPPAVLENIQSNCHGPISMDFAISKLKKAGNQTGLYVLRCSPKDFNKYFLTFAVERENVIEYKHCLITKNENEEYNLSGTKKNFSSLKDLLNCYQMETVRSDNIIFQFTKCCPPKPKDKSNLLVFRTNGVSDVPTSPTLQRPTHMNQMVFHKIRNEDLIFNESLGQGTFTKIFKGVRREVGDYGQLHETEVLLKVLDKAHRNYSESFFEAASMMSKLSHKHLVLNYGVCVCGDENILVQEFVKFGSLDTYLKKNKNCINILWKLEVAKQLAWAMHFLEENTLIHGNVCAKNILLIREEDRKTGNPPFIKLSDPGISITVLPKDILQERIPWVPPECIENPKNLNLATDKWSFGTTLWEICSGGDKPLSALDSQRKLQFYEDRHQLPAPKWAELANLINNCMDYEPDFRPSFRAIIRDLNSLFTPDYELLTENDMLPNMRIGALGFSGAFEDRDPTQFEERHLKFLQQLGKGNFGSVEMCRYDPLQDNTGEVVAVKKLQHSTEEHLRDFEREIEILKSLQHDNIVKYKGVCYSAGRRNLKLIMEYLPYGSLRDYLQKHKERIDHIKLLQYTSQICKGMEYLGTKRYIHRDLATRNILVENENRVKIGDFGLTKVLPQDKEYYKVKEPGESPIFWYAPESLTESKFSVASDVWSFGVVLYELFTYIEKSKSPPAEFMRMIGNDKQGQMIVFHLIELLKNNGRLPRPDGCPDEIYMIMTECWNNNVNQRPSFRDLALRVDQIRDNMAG

[11] = target: Hepatocyte growth factor receptor (Homo sapiens) (UniProt P08581); test: Inhibition of Met at 5 uM assessed as remaining activity; outline: as §3
Chain of Hepatocyte growth factor receptor (Homo sapiens) (P08581 whole entry): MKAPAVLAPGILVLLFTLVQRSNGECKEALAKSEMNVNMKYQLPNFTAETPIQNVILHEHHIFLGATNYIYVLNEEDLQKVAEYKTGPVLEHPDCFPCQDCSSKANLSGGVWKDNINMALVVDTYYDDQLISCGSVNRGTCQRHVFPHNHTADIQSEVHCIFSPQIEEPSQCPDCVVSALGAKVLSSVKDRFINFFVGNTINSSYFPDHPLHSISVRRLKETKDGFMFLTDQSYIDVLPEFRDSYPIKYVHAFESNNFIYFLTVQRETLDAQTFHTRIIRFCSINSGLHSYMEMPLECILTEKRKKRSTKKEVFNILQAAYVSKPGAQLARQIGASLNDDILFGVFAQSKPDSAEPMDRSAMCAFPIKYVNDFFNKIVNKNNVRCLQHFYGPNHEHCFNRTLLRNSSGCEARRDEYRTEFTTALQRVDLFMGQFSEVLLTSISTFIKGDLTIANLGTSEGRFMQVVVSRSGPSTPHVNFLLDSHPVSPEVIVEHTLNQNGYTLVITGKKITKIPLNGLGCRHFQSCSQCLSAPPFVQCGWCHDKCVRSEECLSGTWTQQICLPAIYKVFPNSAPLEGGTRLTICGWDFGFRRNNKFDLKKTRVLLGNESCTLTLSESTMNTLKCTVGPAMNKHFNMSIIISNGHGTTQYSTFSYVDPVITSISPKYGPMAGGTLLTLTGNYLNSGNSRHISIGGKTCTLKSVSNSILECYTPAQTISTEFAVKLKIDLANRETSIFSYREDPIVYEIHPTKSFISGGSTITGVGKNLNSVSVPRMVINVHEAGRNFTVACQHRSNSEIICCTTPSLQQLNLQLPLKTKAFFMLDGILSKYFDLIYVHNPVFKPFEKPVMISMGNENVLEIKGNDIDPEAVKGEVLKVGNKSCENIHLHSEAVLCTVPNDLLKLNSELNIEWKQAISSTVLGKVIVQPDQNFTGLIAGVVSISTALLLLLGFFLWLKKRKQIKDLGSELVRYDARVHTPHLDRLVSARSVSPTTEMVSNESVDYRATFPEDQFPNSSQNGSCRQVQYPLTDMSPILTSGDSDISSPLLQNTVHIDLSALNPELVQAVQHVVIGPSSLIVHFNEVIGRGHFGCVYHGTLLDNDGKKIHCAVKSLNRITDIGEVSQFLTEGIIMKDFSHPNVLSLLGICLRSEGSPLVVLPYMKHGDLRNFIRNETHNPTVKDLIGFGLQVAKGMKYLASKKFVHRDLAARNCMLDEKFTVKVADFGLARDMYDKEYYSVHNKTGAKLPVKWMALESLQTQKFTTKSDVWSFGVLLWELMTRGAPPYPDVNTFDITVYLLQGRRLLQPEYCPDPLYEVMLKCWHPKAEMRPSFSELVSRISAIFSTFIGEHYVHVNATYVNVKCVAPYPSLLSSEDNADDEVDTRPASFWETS

[12] = target: Tyrosine-protein kinase ZAP-70 (Homo sapiens) (UniProt P43403); test: Inhibition of ZAP70 at 5 uM assessed as remaining activity
Chain of Tyrosine-protein kinase ZAP-70 (Homo sapiens) (P43403 whole entry): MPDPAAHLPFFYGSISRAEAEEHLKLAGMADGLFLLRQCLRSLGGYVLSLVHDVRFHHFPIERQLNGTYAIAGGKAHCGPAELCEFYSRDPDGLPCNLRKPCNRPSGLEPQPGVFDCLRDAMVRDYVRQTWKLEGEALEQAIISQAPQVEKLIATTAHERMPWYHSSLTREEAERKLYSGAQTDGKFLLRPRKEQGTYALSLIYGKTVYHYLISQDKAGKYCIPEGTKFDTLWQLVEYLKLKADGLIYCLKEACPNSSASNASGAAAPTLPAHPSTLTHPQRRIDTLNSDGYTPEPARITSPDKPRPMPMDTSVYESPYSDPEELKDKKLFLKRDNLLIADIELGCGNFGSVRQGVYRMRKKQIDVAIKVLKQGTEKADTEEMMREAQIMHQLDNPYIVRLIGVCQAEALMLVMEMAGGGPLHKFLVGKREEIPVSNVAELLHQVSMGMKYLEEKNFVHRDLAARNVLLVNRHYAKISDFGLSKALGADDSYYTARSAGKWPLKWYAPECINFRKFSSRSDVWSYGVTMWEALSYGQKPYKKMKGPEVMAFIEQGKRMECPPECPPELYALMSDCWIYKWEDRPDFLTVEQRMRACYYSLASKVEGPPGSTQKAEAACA

[13] = target: Ribosomal protein S6 kinase beta-1 (Homo sapiens) (UniProt P23443); test: Inhibition of p70S6K in human PC3 cells assessed as decrease in phosphorylated p70S6K by Western blot analysis; type: cell-based; settings: PC-3
Chain of Ribosomal protein S6 kinase beta-1 (Homo sapiens) (P23443 whole entry, looked up): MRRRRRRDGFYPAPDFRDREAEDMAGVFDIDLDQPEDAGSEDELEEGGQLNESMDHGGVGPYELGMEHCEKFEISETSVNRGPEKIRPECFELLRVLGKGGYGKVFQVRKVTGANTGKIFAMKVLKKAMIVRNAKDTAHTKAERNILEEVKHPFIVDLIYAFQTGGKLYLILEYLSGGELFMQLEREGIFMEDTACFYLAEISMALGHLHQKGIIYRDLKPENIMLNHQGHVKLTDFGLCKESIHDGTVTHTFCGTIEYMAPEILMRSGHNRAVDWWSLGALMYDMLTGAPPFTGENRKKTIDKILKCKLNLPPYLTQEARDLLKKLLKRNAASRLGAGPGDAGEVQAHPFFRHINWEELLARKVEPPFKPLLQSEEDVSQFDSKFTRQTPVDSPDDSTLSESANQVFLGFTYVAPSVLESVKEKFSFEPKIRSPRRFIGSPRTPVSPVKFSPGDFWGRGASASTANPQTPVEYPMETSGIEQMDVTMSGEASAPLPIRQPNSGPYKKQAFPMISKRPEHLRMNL
Outline: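 PC-3 cells (parental, or stable GFP-CA-ILK clones selected with G418 250 μg/mL and GFP sorting) exposed 24 h in 5% FBS medium; SDS lysis, immunoblot at 1:1000 primary, ECL; representative of three experiments.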

PC-3 [14] = test: Induction of apoptosis in human PC3 cells assessed as PARP cleavage by Western blot analysis; type: functional, cell-based
Outline: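 PC-3 cells treated 24 h in 5% FBS medium. Lysed in 1% SDS/10 mM EDTA/50 mM Tris pH 8.1, equal protein on SDS-PAGE, primary antibody 1:1000 at 4°C for 2 h, HRP secondary, ECL detection. Read-outs PARP cleavage and LC3-II conversion; blots representative of three experiments.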

Mus musculus [15] = test: Toxicity in nude mouse assessed as weight loss at 50 mg/kg, po administered for 35 days; type: organism-based; parameters: dose 50 mg/kg, route oral; settings: in vivo, 840 h
Outline: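 Male NCr nude mice bearing s.c. PC-3 tumors, dosed once daily by oral gavage in 0.5% methylcellulose/0.1% Tween 80 vehicle, 10 μL/g, for 35 days; body weight recorded weekly.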

Mus musculus [16] = test: Inhibition of phosphorylation of Thr-308-Akt in human PC3 cells xenografted nude mouse tumor lysate at 25 mg/kg, po administered for 35 days by Western blot analysis; type: functional, organism-based; parameters: dose 25 mg/kg; settings: Neoplasm, PC-3
Outline: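 Tumors harvested at terminal sacrifice after 35 days of daily oral dosing, snap-frozen and stored at -80°C; lysates immunoblotted, three representative tumors per group.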

[17] = target: T1, 3-phosphoinositide-dependent protein kinase 1 (Homo sapiens) (UniProt O15530); test: Inhibition of PDK2 in human PC3 cells assessed as Akt Thr-308 dephosphorylation by Western blot analysis; type: functional, cell-based; settings: PC-3
T1 sequence (whole entry): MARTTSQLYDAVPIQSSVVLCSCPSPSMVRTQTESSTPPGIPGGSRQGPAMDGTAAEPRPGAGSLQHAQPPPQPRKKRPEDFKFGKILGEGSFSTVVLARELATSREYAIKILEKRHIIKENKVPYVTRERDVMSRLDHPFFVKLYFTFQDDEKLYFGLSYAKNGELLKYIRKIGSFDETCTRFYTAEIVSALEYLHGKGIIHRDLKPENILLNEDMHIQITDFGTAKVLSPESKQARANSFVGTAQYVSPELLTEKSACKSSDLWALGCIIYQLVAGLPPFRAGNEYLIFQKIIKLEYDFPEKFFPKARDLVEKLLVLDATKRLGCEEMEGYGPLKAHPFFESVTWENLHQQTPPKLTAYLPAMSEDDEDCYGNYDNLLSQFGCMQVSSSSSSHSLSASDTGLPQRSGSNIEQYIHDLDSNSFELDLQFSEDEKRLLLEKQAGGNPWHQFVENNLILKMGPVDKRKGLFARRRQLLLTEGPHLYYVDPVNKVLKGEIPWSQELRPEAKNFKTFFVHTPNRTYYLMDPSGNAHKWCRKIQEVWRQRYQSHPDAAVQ
Outline: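 Cells exposed 24 h in 5% FBS medium, final DMSO 0.1%; lysed in 1% SDS/10 mM EDTA/50 mM Tris pH 8.1, equal protein on SDS-PAGE, nitrocellulose, primary antibody 1:1000 at 4°C for 2 h, HRP secondary 1:5000, ECL detection; blots representative of three independent experiments.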

- IC50 (MDA-MB-231): 1000 nM
- Activity [8]: 98%
- Activity [9]: 91%
- Activity [10]: 114%
- Activity [11]: 110%
- Activity [12]: 104%
- inhibition [13]: inactive
- inhibition [17]: inactive
SMILES: CNC(=O)CCc1cc(-c2ccc(-c3ccc(C(F)(F)F)cc3)cc2)n(-c2ccc(N3CCNCC3)cc2)n1
- inhibition (INH) (PrEC): Not Active
- inhibition (PC-3 [1]): inactive
- Activity (PC-3 [2]): Dose-dependent effect
- Activity (PC-3 [3]): inactive
- Activity (PC-3 [4]): Dose-dependent effect
- Activity (SK-BR-3 [5]): inactive
- Activity (SK-BR-3 [6]): Dose-dependent effect
- Activity (SK-BR-3 [7]): Dose-dependent effect
- Activity (PC-3 [14]): Dose-dependent effect
- Activity (Mus musculus [15]): Non-toxic
- Activity (Mus musculus [16]): inactive
